Test results taken from BindingDB's records for doi:10.1021/ml1001807 (2011).

Experiments:
[1] = target: Tyrosine-protein kinase receptor UFO (Homo sapiens, UniProt P30530); assay: Inhibition of Axl by TR-FRET based LanthaScreen assay
Summary of the method: (§1)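 TR-FRET LanthaScreen kinase assay with phosphorylation of a substrate; FGFR3 used as the K651E mutant. IC50 derived from two independent experiments; for some compounds, ALK and cKIT values are averages ± SDs of three independent experiments.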

Aurora kinase A = Aurora kinase A (Homo sapiens, UniProt O14965); assay: Inhibition of Aurora A kinase by Caliper mobility shift assay
Summary of the method: (§2)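 Caliper mobility shift kinase assay with phosphorylation of a substrate; IC50 derived from two independent experiments.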

[2] = target: Tyrosine-protein kinase ZAP-70 (Homo sapiens, UniProt P43403); assay: Inhibition of ZAP70 by TR-FRET based LanthaScreen assay; summary of the method: as §1
[3] = target: Tyrosine-protein kinase JAK2 (Homo sapiens, UniProt O60674); assay: Inhibition of JAK2 by TR-FRET based LanthaScreen assay
Insulin receptor = Insulin receptor (Homo sapiens, UniProt P06213); assay: Inhibition of INSR by TR-FRET based LanthaScreen assay; summary of the method: as §1
[4] = target: Tyrosine-protein kinase JAK3 (Homo sapiens, UniProt P52333); assay: Inhibition of JAK3 by Caliper mobility shift assay; summary of the method: as §2
Ephrin type-B receptor 4 = Ephrin type-B receptor 4 (Homo sapiens, UniProt P54760); assay: Inhibition of EPHB4 by TR-FRET based LanthaScreen assay; summary of the method: as §1
[5] = target: Mitogen-activated protein kinase 14 (Homo sapiens, UniProt Q16539); assay: Inhibition of p38alpha by Caliper mobility shift assay
Summary of the method: (§3)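 Caliper microfluidic mobility shift readout of substrate phosphorylation, run per the group's earlier kinase protocol. IC50 taken from two independent experiments.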

[6] = target: 3-phosphoinositide-dependent protein kinase 1 (Homo sapiens) (UniProt O15530); assay: Inhibition of PDK1 by Caliper mobility shift assay
[7] = target: Serine/threonine-protein kinase N1 (Homo sapiens, UniProt Q16512); assay: Inhibition of PKN1 by Caliper mobility shift assay; summary of the method: as §2
[8] = target: Insulin-like growth factor 1 receptor (Homo sapiens, UniProt P08069); assay: Inhibition of IGF1R by TR-FRET based LanthaScreen assay; summary of the method: as §1
Ephrin type-A receptor 4 = Ephrin type-A receptor 4 (Homo sapiens, UniProt P54764); assay: Inhibition of EPHA4 by TR-FRET based LanthaScreen assay; summary of the method: as §1
[9] = target: Hepatocyte growth factor receptor (Homo sapiens, UniProt P08581); assay: Inhibition of HGFR by TR-FRET based LanthaScreen assay
Summary of the method: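 LanthaScreen TR-FRET kinase format, run per the group's earlier protocol. IC50 from two independent experiments; for some compounds, PDGFRα and VEGFR2 values are means ± SD of three independent runs. The FGFR3 used was the K651E mutant.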

[10] = target: Tyrosine-protein kinase JAK1 (Homo sapiens, UniProt P23458); assay: Inhibition of JAK1 by TR-FRET based LanthaScreen assay
[11] = target: cAMP-dependent protein kinase catalytic subunit alpha (Homo sapiens, UniProt P17612); assay: Inhibition of PKAalpha by Caliper mobility shift assay
[12] = target: Fibroblast growth factor receptor 3 (Homo sapiens, UniProt P22607); assay: Inhibition of FGFR3 by TR-FRET based LanthaScreen assay; summary of the method: as §1
[13] = target: Serine/threonine-protein kinase N2 (Homo sapiens, UniProt Q16513); assay: Inhibition of PKN2 by Caliper mobility shift assay; summary of the method: as §2
[14] = target: Rho-associated protein kinase 2 (Homo sapiens, UniProt O75116); assay: Inhibition of ROCK2 by Caliper mobility shift assay; summary of the method: as §2
[15] = target: Proto-oncogene tyrosine-protein kinase receptor Ret (Homo sapiens, UniProt P07949); assay: Inhibition of RET by TR-FRET based LanthaScreen assay; summary of the method: as §1
[16] = target: Glycogen synthase kinase-3 beta (Homo sapiens, UniProt P49841); assay: Inhibition of GSK3-beta by TR-FRET based LanthaScreen assay; summary of the method: as §1
[17] = target: ALK tyrosine kinase receptor (Homo sapiens, UniProt Q9UM73); assay: Inhibition of ALK by TR-FRET based LanthaScreen assay; summary of the method: as §1
[18] = target: Receptor tyrosine-protein kinase erbB-2 (Homo sapiens, UniProt P04626); assay: Inhibition of HER2 by TR-FRET based LanthaScreen assay; summary of the method: as §1
[19] = target: Cyclin-dependent kinase 2 (Homo sapiens, UniProt P24941); assay: Inhibition of CDK2A by Caliper mobility shift assay; summary of the method: as §3

Chain of Mitogen-activated protein kinase 14 (Q16539 whole entry): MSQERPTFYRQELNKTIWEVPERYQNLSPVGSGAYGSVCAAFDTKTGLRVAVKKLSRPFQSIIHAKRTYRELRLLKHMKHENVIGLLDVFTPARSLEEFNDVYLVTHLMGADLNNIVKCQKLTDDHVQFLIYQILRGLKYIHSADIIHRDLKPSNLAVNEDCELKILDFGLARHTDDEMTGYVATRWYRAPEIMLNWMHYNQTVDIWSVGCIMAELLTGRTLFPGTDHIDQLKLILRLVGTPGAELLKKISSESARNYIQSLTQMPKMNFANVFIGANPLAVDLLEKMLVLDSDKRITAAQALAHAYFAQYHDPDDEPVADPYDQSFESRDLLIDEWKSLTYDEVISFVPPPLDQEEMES
Chain of Tyrosine-protein kinase ZAP-70 (P43403 whole entry): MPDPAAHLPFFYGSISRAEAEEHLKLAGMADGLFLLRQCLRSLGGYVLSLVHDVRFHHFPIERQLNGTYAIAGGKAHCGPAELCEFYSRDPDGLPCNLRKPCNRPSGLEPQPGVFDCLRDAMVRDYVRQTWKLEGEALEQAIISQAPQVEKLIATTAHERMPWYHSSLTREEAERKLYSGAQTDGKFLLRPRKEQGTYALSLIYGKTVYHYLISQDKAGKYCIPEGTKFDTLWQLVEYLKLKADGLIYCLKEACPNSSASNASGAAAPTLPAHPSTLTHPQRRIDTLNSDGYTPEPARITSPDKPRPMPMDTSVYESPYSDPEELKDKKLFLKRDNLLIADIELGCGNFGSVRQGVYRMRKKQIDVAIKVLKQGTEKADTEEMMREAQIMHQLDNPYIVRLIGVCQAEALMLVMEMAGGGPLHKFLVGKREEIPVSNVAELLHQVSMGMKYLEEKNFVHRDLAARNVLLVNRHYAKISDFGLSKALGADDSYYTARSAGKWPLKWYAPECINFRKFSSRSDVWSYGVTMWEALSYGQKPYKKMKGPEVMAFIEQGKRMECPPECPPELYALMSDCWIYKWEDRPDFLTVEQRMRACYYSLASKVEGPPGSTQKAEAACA
Chain of Glycogen synthase kinase-3 beta (P49841 whole entry): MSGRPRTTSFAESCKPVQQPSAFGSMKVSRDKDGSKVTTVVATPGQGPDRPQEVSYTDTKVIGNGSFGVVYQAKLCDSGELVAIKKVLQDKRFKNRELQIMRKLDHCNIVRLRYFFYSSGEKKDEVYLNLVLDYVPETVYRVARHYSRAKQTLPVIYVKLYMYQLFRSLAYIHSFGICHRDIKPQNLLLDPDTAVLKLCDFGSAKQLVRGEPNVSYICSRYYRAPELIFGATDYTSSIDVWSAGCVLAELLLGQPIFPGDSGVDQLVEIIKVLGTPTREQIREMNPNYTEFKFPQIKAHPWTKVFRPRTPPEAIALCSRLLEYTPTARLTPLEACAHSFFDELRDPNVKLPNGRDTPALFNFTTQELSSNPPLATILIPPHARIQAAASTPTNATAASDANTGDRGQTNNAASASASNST
Chain of Insulin-like growth factor 1 receptor (P08069 31-736 limits assumed): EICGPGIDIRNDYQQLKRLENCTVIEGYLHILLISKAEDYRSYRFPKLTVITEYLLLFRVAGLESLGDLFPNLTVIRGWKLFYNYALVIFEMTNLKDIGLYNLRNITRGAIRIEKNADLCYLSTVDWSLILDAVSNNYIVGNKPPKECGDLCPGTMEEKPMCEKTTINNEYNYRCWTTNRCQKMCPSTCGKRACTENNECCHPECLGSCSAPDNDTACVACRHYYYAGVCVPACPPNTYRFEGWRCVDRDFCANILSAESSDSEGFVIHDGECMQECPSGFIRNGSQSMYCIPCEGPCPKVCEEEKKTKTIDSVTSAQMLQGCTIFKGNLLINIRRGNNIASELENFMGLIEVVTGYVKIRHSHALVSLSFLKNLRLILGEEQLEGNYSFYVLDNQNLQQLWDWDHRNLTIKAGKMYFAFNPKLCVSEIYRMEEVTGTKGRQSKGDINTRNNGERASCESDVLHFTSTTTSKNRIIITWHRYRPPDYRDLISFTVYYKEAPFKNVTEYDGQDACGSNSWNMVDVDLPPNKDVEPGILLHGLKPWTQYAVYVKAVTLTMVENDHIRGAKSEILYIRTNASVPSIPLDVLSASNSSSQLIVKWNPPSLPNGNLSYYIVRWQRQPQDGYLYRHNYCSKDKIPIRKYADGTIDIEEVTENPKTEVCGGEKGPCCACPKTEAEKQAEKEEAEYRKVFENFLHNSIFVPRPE
Chain of Insulin-like growth factor 1 receptor (P08069 741-1367 limits assumed): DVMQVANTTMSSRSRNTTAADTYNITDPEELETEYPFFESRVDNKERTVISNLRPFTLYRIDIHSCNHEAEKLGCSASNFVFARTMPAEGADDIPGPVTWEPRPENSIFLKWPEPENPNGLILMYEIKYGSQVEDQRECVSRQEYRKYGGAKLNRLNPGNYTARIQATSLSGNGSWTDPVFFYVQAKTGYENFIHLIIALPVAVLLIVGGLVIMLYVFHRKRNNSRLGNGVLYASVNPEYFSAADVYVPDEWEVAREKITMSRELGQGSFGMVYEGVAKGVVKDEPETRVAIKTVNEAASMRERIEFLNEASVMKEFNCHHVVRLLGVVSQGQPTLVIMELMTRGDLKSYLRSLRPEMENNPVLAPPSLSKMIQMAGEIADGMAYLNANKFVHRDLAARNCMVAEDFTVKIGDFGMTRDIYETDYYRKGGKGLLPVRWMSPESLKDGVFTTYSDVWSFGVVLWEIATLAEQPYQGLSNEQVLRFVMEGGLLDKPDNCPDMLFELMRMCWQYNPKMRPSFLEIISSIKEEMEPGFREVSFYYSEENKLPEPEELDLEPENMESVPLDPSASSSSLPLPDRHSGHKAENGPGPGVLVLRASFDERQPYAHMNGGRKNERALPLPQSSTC
Chain of Proto-oncogene tyrosine-protein kinase receptor Ret (P07949 whole entry): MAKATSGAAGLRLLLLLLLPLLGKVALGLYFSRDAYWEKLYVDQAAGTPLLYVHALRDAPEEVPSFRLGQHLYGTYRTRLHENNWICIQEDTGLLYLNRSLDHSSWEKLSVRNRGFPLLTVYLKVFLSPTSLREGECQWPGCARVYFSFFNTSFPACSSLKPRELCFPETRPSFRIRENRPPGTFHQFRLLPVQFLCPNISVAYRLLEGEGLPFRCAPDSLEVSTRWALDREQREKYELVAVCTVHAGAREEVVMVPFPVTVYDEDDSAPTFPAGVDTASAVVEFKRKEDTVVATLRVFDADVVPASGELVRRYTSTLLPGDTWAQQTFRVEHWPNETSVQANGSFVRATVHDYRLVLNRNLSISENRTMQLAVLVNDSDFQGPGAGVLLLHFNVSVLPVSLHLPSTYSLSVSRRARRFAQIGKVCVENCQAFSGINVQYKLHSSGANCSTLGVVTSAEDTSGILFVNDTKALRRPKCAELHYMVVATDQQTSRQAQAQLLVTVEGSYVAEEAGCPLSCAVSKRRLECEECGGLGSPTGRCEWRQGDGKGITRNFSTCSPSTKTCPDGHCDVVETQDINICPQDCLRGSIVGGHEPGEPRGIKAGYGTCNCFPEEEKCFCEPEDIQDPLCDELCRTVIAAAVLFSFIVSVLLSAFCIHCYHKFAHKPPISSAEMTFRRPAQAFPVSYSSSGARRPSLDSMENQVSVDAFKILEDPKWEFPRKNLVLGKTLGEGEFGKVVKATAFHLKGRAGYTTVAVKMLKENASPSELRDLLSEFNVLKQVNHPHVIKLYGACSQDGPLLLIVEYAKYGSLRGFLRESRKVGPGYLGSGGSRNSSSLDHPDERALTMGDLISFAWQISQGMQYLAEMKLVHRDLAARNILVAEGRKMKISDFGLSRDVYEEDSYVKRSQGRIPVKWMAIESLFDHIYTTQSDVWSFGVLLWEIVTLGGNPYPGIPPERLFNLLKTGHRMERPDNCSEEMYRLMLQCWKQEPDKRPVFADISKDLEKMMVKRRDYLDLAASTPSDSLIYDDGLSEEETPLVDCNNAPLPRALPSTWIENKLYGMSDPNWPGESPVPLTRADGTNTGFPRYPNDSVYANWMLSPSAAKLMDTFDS
Chain of Tyrosine-protein kinase JAK3 (P52333 whole entry): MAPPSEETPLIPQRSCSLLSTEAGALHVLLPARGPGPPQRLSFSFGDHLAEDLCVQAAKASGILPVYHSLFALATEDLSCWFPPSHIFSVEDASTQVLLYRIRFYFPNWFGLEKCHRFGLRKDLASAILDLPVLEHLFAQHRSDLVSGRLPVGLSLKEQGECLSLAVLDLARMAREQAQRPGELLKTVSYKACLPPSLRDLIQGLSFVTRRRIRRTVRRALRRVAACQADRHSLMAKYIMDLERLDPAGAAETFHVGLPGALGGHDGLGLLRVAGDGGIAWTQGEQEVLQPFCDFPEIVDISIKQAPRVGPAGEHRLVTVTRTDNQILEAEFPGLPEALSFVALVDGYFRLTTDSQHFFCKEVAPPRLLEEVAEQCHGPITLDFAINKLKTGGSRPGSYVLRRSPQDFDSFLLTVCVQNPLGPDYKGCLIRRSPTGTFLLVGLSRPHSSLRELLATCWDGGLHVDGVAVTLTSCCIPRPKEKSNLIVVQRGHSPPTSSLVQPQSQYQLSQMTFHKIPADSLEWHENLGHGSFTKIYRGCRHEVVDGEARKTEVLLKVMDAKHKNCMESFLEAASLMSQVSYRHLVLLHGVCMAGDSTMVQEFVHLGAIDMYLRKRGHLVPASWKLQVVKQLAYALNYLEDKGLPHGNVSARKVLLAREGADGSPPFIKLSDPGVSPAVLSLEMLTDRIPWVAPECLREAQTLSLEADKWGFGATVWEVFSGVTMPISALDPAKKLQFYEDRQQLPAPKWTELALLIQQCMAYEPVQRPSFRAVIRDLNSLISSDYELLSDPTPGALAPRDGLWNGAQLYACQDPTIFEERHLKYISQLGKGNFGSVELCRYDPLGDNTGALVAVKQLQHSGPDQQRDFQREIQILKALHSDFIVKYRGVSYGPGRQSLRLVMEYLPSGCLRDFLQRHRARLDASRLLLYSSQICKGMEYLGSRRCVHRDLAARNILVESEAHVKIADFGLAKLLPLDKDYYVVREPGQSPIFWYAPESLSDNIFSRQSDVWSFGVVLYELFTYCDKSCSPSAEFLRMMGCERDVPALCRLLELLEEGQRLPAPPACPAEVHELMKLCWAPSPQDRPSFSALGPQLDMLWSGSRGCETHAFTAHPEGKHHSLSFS

**Q.** Which IC50 [1] does the source give for COc1cc(O)c2c(c1)CCCC(=O)C(=O)C(O)CCC[C@H](C)OC2=O (stereo partly drawn) [L-783277] here?
**A.** > 10 µM

**Q.** And the IC50 (Aurora kinase A)?
**A.** > 10 µM

**Q.** And the IC50 [2]?
**A.** > 10 µM

**Q.** What about the IC50 [3] of the same compound?
**A.** > 10 µM

**Q.** What about the IC50 (Insulin receptor) of the same compound?
**A.** > 10 µM

**Q.** And the IC50 [4]?
**A.** > 10 µM

**Q.** And the IC50 (Ephrin type-B receptor 4)?
**A.** > 10 µM

**Q.** What about the IC50 [5] of the same compound?
**A.** > 10 µM

**Q.** And the IC50 [6]?
**A.** > 10 µM

**Q.** And the IC50 [7]?
**A.** > 10 µM

**Q.** What about the IC50 [8] of the same compound?
**A.** > 10 µM

**Q.** And the IC50 (Ephrin type-A receptor 4)?
**A.** > 10 µM

**Q.** What about the IC50 [9] of the same compound?
**A.** > 10 µM

**Q.** What about the IC50 [10] of the same compound?
**A.** > 10 µM

**Q.** And the IC50 [11]?
**A.** > 10 µM

**Q.** And the IC50 [12]?
**A.** > 10 µM

**Q.** And the IC50 [13]?
**A.** > 10 µM

**Q.** What about the IC50 [14] of the same compound?
**A.** > 10 µM

**Q.** What about the IC50 [15] of the same compound?
**A.** > 10 µM

**Q.** What about the IC50 [16] of the same compound?
**A.** > 10 µM

**Q.** And the IC50 [17]?
**A.** 0.763 µM

**Q.** And the IC50 [18]?
**A.** > 10 µM

**Q.** What about the IC50 [19] of the same compound?
**A.** > 10 µM
